Data published in ChEMBL document CHEMBL1124260, “Synthesis and antitumor activity of quaternary ellipticine glycosides, a series of novel and highly active antitumor agents” (1988).

How the values were obtained:
Mus musculus [1] = test: Antitumor activity against ip implanted L1210 leukemia in mouse after ip administration of 120 mg/kg for 5 days expressed as increase in mean life span; assay type: functional; conditions: 120 h, route intraperitoneal
How it was run: (§1)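 Drug was dissolved in 0.9% NaCl, diluted just before use and given ip once daily for 5 consecutive days, starting 24 h after transplant. ILS % = mean survival time of treated vs control mice, observed for 80 days.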

Mus musculus [2] = test: Antitumor activity against ip implanted syngeneic P388 leukemia in mouse after ip administration of 60 mg/kg for 5 days expressed as increase in mean life span; assay type: functional; conditions: 120 h, route intraperitoneal
How it was run: (§2)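 Saline-dissolved drug was given ip daily for 5 consecutive days, beginning 24 h post-transplant. ILS % was calculated from treated vs control mean survival time over an 80-day observation period.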

Mus musculus [3] = test: Number of survivors out of 6 ip implanted L1210 leukemia in mouse after ip administration of 10 mg/kg after 80 days; assay type: functional; conditions: route intraperitoneal
How it was run: (§3)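 Female BDF1 mice implanted ip with ascitic fluid holding 10^5 L1210 cells. Saline-dissolved drug given ip daily on days 1-5, starting 24 h after implant. Six mice per dose group, followed 80 days. Survivors/total counted at day 80; ILS % from mean survival time vs controls.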

Mus musculus [4] = test: Number of survivors out of 6 ip implanted L1210 leukemia in mouse after ip administration of 20 mg/kg after 80 days; assay type: functional; conditions: route intraperitoneal; how it was run: as §3
Mus musculus [5] = test: Number of survivors out of 6 ip implanted L1210 leukemia in mouse after ip administration of 40 mg/kg after 80 days; assay type: functional; conditions: route intraperitoneal; how it was run: as §3
Mus musculus [6] = test: Antitumor activity against ip implanted L1210 leukemia in mouse after ip administration of 1.25 mg/kg for 5 days expressed as increase in mean life span; assay type: functional; conditions: 120 h, route intraperitoneal; how it was run: as §1
Mus musculus [7] = test: Number of survivors out of 6 ip implanted P388 leukemia in mouse after ip administration of 10 mg/kg after 80 days; assay type: functional; conditions: route intraperitoneal
How it was run: (§4)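 P388 leukemia, 10^6 ascitic cells implanted ip in female BDF1 mice. Drug in saline given ip for 5 consecutive days from 24 h after transplant. Groups of six per dose level. Survivors/total recorded at the 80-day end of observation; ILS % from treated/control mean survival time.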

Mus musculus [8] = test: Number of survivors out of 6 ip implanted P388 leukemia in mouse after ip administration of 20 mg/kg after 80 days; assay type: functional; conditions: route intraperitoneal; how it was run: as §4
Mus musculus [9] = test: Number of survivors out of 6 ip implanted P388 leukemia in mouse after ip administration of 40 mg/kg after 80 days; assay type: functional; conditions: route intraperitoneal; how it was run: as §4
Mus musculus [10] = test: Number of survivors out of 6 ip implanted P388 leukemia in mouse after ip administration of 5 mg/kg after 80 days; assay type: functional; conditions: route intraperitoneal; how it was run: as §4
Mus musculus [11] = test: Antitumor activity against ip implanted L1210 leukemia in mouse after ip administration of 10 mg/kg for 5 days expressed as increase in mean life span; assay type: functional; conditions: Mus musculus, L1210, ip, 120 h, route intraperitoneal; how it was run: as §1
Mus musculus [12] = test: Antitumor activity against ip implanted L1210 leukemia in mouse after ip administration of 20 mg/kg for 5 days expressed as increase in mean life span; assay type: functional; conditions: 120 h, route intraperitoneal; how it was run: as §1
Mus musculus [13] = test: Antitumor activity against ip implanted L1210 leukemia in mouse after ip administration of 30 mg/kg for 5 days expressed as increase in mean life span; assay type: functional; conditions: Mus musculus, L1210, ip, 120 h, route intraperitoneal; how it was run: as §1
Mus musculus [14] = test: Antitumor activity against ip implanted L1210 leukemia in mouse after ip administration of 40 mg/kg for 5 days expressed as increase in mean life span; assay type: functional; conditions: 120 h, route intraperitoneal; how it was run: as §1
Mus musculus [15] = test: Antitumor activity against ip implanted L1210 leukemia in mouse after ip administration of 5 mg/kg for 5 days expressed as increase in mean life span; assay type: functional; conditions: Mus musculus, L1210, ip, 120 h, route intraperitoneal; how it was run: as §1
Mus musculus [16] = test: Antitumor activity against ip implanted P388 leukemia in mouse after ip administration of 1.25 mg/kg for 5 days expressed as increase in mean life span; assay type: functional; conditions: 120 h, route intraperitoneal; how it was run: as §2
Mus musculus [17] = test: Antitumor activity against ip implanted P388 leukemia in mouse after ip administration of 10 mg/kg for 5 days expressed as increase in mean life span; assay type: functional; conditions: 120 h, route intraperitoneal; how it was run: as §2
Mus musculus [18] = test: Antitumor activity against ip implanted P388 leukemia in mouse after ip administration of 20 mg/kg for 5 days expressed as increase in mean life span; assay type: functional; conditions: 120 h, route intraperitoneal; how it was run: as §2
Mus musculus [19] = test: Antitumor activity against ip implanted P388 leukemia in mouse after ip administration of 40 mg/kg for 5 days expressed as increase in mean life span; assay type: functional; conditions: 120 h, route intraperitoneal; how it was run: as §2
Mus musculus [20] = test: Antitumor activity against ip implanted P388 leukemia in mouse after ip administration of 5 mg/kg for 5 days expressed as increase in mean life span; assay type: functional; conditions: 120 h, route intraperitoneal; how it was run: as §2
Mus musculus [21] = test: Number of survivors out of 6 ip implanted L1210 leukemia mouse, tested after 80 days at 30 mg/kg; assay type: functional; conditions: route intraperitoneal; how it was run: as §3
Mus musculus [22] = test: Inhibition of sc implanted syngeneic colon 38 carcinoma by ip administration at 20 mg/kg on 1, 3, 5, 7, 9 days measured as inhibition ratio; assay type: functional; conditions: route subcutaneous
How it was run: (§5)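 Tumor homogenate (70 mg) implanted into the axillary region of female BDF1 mice. Drug dissolved in 0.9% NaCl and diluted with saline just before use, then given ip on days 1, 3, 5, 7 and 9. Tumor length and width were measured by caliper on day 20 after inoculation and converted to estimated weight. Result reported as treated vs control tumor weight, T/C %.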

Mus musculus [23] = test: Inhibition of sc implanted syngeneic colon 38 carcinoma by ip administration at 30 mg/kg on 1, 3, 5, 7, 9 days measured as inhibition ratio; assay type: functional; conditions: route intraperitoneal; how it was run: as §5
Mus musculus [24] = test: Inhibition of sc implanted syngeneic colon 38 carcinoma by ip administration at 40 mg/kg on 1, 3, 5, 7, 9 days measured as inhibition ratio; assay type: functional; conditions: route subcutaneous; how it was run: as §5
Mus musculus [25] = test: Effect on ip implanted syngeneic B16 melanoma by ip administration of 20 mg/kg for 9 days measured as increase in mean life span; conditions: 216 h
Mus musculus [26] = test: Effect on ip implanted syngeneic B16 melanoma by ip administration for 9 days at 5 mg/kg was measured as increase in mean life span; conditions: 216 h
Mus musculus [27] = test: Effect on ip implanted syngeneic B16 melanoma by ip administration for 9 days at 10 mg/kg was measured as increase in mean life span; conditions: 216 h
Mus musculus [28] = test: Antitumor activity against ip implanted P388 leukemia in mouse after ip administration of 30 mg/kg for 5 days expressed as increase in mean life span; assay type: functional; conditions: 120 h, route intraperitoneal; how it was run: as §2
Mus musculus [29] = test: Antitumor activity against ip implanted syngeneic L1210 leukemia in mouse after ip administration of 60 mg/kg for 5 days expressed as increase in mean life span; assay type: functional; conditions: 120 h, route intraperitoneal; how it was run: as §1

Cc1c2ccncc2c(C)c2c1[nH]c1ccccc12 [ELLIPTECINE]
ILS at 120 mg/kg (Mus musculus [1]): 128%
ILS at 60 mg/kg (Mus musculus [2]): 139%

Cc1c2cc[n+]([C@@H]3OC[C@@H](O)[C@H](O)[C@@H]3O)cc2c(C)c2c1[nH]c1ccc(O)cc12.[Cl-]
Cures (Mus musculus [3]): 1
Cures (Mus musculus [4]): 1
Cures (Mus musculus [5]): 4
ILS at 1.25 mg/kg (Mus musculus [6]): 46%
Cures (Mus musculus [7]): 2
Cures (Mus musculus [8]): 4
Cures (Mus musculus [9]): 4
Cures (Mus musculus [10]): 1
ILS at 10 mg/kg (Mus musculus [11]): > 238%
ILS at 20 mg/kg (Mus musculus [12]): > 249%
ILS at 30 mg/kg (Mus musculus [13]): > 786%
ILS at 40 mg/kg (Mus musculus [14]): > 668%
ILS at 5 mg/kg (Mus musculus [15]): 68%
ILS at 1.25 mg/kg (Mus musculus [16]): 87%
ILS at 10 mg/kg (Mus musculus [17]): > 369%
ILS at 20 mg/kg (Mus musculus [18]): > 585%
ILS at 40 mg/kg (Mus musculus [19]): > 526%
ILS at 5 mg/kg (Mus musculus [20]): > 212%
Cures (Mus musculus [21]): 5
T/C (Mus musculus [22]): 37%
T/C (Mus musculus [23]): 18%
T/C (Mus musculus [24]): 5%
ILS at 20 mg/kg (Mus musculus [25]): 87%
ILS at 5 mg/kg (Mus musculus [26]): 41%
ILS at 10 mg/kg (Mus musculus [27]): 61%

Cc1c2ccncc2c(C)c2c1[nH]c1ccc(O)cc12
ILS at 30 mg/kg (Mus musculus [28]): 91%
ILS at 60 mg/kg (Mus musculus [29]): 79%
